Data published in the EternaBench riboswitch data.

Tested on: MS2 coat protein
Experiment: apparent Kd, MS2 coat protein; higher = weaker binding; RNA-MaP array; FMN 200 µM where present
How it was run: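 Stalled E. coli RNA polymerase transcribed each design on Illumina sequencing-chip clusters. The clusters were titrated with SNAP-549-labelled MS2 coat protein, starting at 0.7 or 1.5 nM and doubling up to 3 µM, first without ligand and then with constant ligand, in 100 mM Tris-HCl pH 7.5, 80 mM KCl, 4 mM MgCl2, BSA, DTT, yeast tRNA and Tween-20. Green signal was normalised to red-channel RNA signal and to the control-cluster median Fmax. The apparent Kd is the median of filtered binding-curve fits made for each cluster.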

[1] = designed as: OFF switch for flavin mononucleotide, no ligand
[2] = ligand present: flavin mononucleotide, designed as: OFF switch for flavin mononucleotide
[3] = designed as: ON switch for flavin mononucleotide, no ligand
[4] = ligand present: flavin mononucleotide, designed as: ON switch for flavin mononucleotide

Row | Sequence | apparent Kd [1] [nM] | apparent Kd [2] [nM] | apparent Kd [3] [nM] | apparent Kd [4] [nM]
1 | GUAAAGUGAGGAUAUGGUAAAUUAAUUAUUUAUUAAUUAAUCCAGAAGGCACAUGAGGAUCACCCAUGUAAAUG | 31.2 | 56.1 | – | –
2 | GUCAGCUCGUGAGGAUAUACAUGUGCUGGAAACAGCACUAUUAAGUUCACAUGAGGAUCACCCAUGUAGAAGGCACGAGCUGAU | 15.7 | 20.3 | – | –
3 | CGGCGCUGUCGAGAGGAUAUGCGGUGAUGGACAUGAGGAUCACCCAUGUUAGCGAUAGCAUCACGGUAGAAGGCUCUACGGCCUG | – | – | 112 | 15.6
4 | GGGUAACAUGAGGAUCACCCAUGUGAGGAUAUCCUAGGGAUGGAAGCUCGGCCAACCAGGAGAAGGUACUAAAG | 73.9 | 131 | – | –
5 | UGAUUGGACAGAGGAUAUACGUGCUAGAGAUACUAGCAAAAUAUCCUCACAUGAGGAUCACCCAUGUAGAAGGCUGUCCAAUCU | 17.3 | 85.1 | – | –
6 | GGCCCGCGCGUGAGGAUAUGCUGAUACUAGGAUCAGCAGAAGGCACAUGAGGAUCACCCAUGUCCAACUUGUCU | 28.9 | 36.4 | – | –
7 | UAGAAUCGAGGAUAUACAUGAGGAUCACCCAUGUGUGGCCAUACGGUGUGGUCGUCAGGUAGAAGGCGAUUAUA | 34.4 | 14.6 | – | –
8 | UUGGACGUCGUAGGAUAUGUAGGAUAUUUCUACAUGAGGAUCACCCAUGUUGACAUGGAAGAAGGACAGAAGGACGAUGUCCAU | – | – | 123 | 5.64
9 | CCAUGACCGGAGAAGGCAGUUUGUGGGCCUGUUCCUGUCGGAUACAUGAGGAUCACCCAUGUACCUGAGGAUAUCUGGUCGCAG | 5.06 | 6.13 | – | –
10 | CGAACUAAGUAGAAGGCAGUCUUAAAAUAGGACUGAGGAUAUACAUGAGGAUCACCCAUGUACUCCUUUAAUAAGUUUGAAAUA | 5.31 | 5.38 | – | –
11 | GUGUGAAUAAGAGGAUAUAUACAACAUGAGGAUCACCCAUGUACCCGUGUAGUAGAAGGUUUGUUUUUAUAUAAUAUUAUAUUU | – | – | 27.4 | 22.8
12 | AUUAUAUAGACAGGAUAUUGAUUAUUAUUUUAACAUGAGGAUCACCCAUGUAGCCUUAUGUAUAACAAGAAGGGUCAUUUAUUA | 151 | 190 | – | –
13 | CCGAGAUGUGCAGGAUAUCAGGAUACGGUCCGCUGAGAAGGGCACAUGAGGAUCACCCAUGUGUGCGCAUAGGUGAAAGGCUUU | 285 | 154 | – | –
14 | AGGAAACAUGAGGAUCACCCAUGUAAAGAAGGGUGAGGAUAUACAAAGAAAAGAAAGAAAGUAGAAGGCACAAAAG | – | – | 556 | 635
15 | GCCAGUUAUGUAGGAUAUGCGCAGCGAGCCUGAGCAGAAGGACAUGAGGAUCACCCAUGUGUUGCGGUUUGAGUACUGAUCGCU | 24.6 | 130 | – | –
16 | GGGUGACAUGAGGAUCACCCAUGUCAGGAUAUCUAGGGCAGAUGCUGGGAGCGUUCGCAGAGAAGGGACCAGAU | 52.3 | 46.1 | – | –
17 | AGCAAGUAUACAUGAGGAUCACCCAUGUUUUUUAGGGUUAUCAGAAGGUACAUUUUGAGAUAGAGUAAGGAUAUGAAAUAUGCG | – | – | 214 | 130
18 | AUCAGCUCGUCAGGAUAUAUAUCACUGCUUCGGCAGUGUAUUAAGAUCACAUGAGGAUCACCCAUGUAGAAGGGACGAGCUGAU | 16.8 | 20.2 | – | –
19 | UUUGCAACAUGAGGAUCACCCAUGUAGGAUAUCGCUAUUGUAAUCAUGAAACAUGAUUACAAUAGCGAGAAGGACAUAUGCUUU | 20.1 | 18.3 | – | –
20 | AACUGUCUAAAGGAUAUGCUGGAUUAAUAUCUGGCAGAAGGUUGGACAUGAGGAUCACCCAUGUAAAUACUACC | 21.6 | 70.1 | – | –
21 | AAAAUAAGAACAGGAUAUGUGGGUUCGAAGAGCAAAACUCUCCACAUGAGGAUCACCCAUGUGCCACAGAAGGGUUCGGGUGAU | – | – | 66.9 | 12.4
22 | UCCACUGCUGAGAAGGGAUACGUGUGGUUCGCAUCAGGAUAUCGAUACAGUGCAGCAUGAGGACAUGAGGAUCACCCAUGUAUU | – | – | 24.6 | 13.4
23 | GUCAGCUCGUAAGGAUAUACAACACUGCUUCGGCAGUGUAUUAAGAUCACAUGAGGAUCACCCAUGUAGAAGGCACGAGCUGAU | 7.06 | 18.9 | – | –
24 | AGUAGAUCAGGAUAUACGUAAAUGGUAAUUAUGUAACUUUUACAUGAGGAUCACCCAUGUAGAAGGGAUCUACA | 17.5 | 18.1 | – | –
25 | GAUUCGGGAGGAUAUACAUGAGGAUCACCCAUGUGUUUUUUGUGUGUUAUGUUAUCAUGUAGAAGGUUUGGGUC | 286 | 260 | – | –
26 | AUCAACCAGGCAGGAUAUCAAUGUGGCCUCAUCGUACACCCUCGCAACAUGAGGAUCACCCAUGUUGAGAAGGGCCAAUUGAGA | 8.52 | 8.99 | – | –
27 | GAUAGACAUGAGGAUCACCCAUGUGAGGAUAUGCGUACGUUGUCAGUAGGCGACGUGCGCAGAAGGCGCAAGUU | 77.1 | 46.5 | – | –
